# From PubChem
# Sampled rows, rich in hits. Any-hit rate of the full collection: about 3.5%.
# MrgX1 ag: activates human MrgX1 receptor signaling; Q96LB2; MrgX1-HEK293 cells, Fluo-4 calcium fluorescence, agonist mode; hits give high values; B-score at 10 µM; 0.44% of 310,000 active; AID 588627;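 active = calcium response B-score plate-corrected fluorescence ratio at least 3 library SD, with starting fluorescence B-score inside 5 SD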
# Target sequence (Q96LB2 whole entry, looked up): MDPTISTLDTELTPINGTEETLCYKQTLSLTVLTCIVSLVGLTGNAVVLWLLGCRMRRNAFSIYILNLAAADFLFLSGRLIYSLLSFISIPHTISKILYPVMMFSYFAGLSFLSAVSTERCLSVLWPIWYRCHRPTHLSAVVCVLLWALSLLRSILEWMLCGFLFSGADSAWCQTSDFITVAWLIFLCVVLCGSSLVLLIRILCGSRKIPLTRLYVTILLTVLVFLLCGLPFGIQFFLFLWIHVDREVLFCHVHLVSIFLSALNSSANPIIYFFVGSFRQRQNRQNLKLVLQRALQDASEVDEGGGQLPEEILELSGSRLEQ
#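 Material: MrgX1-expressing HEK293 cells; input: 15,000 cells per well; doses: test compound given as first of three sequential additions; schedule: overnight plating before 1 h dye loading; technique: Fluo-4 NW calcium-flux fluorescence, kinetic read; evaluation: baseline-normalised fluorescence change ratio, B-scored; control set: plate-wise positive and negative controls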
# MrgX1 PAM: allosterically activates human MrgX1 receptor signaling; 0.63% of 310,000 active; Q96LB2; B-score at 10 µM; MrgX1-HEK293, Fluo-4 calcium flux, FDSS; hits give high values;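 active = plate-corrected calcium response at least 3 library SD above typical, normal starting fluorescence, not activating the receptor alone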;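 also: compound read alongside a low EC10 to EC30 dose of BAM8-22 agonist; peak minus trough fluorescence over baseline measured at the second addition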
# MrgX1 antagonist: human MrgX1 receptor antagonism, primary screen | MRGX1-HEK293 calcium flux, Fluo-4, BAM8-22 antagonism; hits give low values | B-score at 10 µM | 1.3% of 310,000 active | AID 588676;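 active = calcium-response B-score plate-corrected more than 3 library SD below zero, starting fluorescence within 5 deviations, no agonist response on first addition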;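 also: peak minus trough fluorescence over baseline after final BAM8-22 challenge near maximal dose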
# RGS4 act: RGS4 potentiation or activation; 0.92% of 310,000 active; B-score at 10 µM; HEK293 M3R/inducible RGS4, carbachol calcium flux Fluo4; hits give low values;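 active = B-score of the integrated calcium signal more than 4 SD below the library mean, with starting fluorescence not abnormally high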;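 also: negative B-score means reduced calcium response which marks RGS4 activation or potentiation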
#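 System – HEK293 FlpIn-TREx cells, stable M3R, doxycycline-inducible RGS4 · Reagent – ECmax carbachol challenge · Times – compound preincubation 20 min at room temperature before agonist · Technique – Fluo4 fluorescence kinetic imaging of calcium · Measure – B score of integrated Fluo4 ratio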
# RGS4 inh: human RGS4 inhibition. P49798. HEK293 M3R/RGS4 inducible, Fluo-4 calcium flux; hits give high values; triggered by carbachol at its EC20. B-score at 10 µM. 0.45% of 310,000 active. AID 463165;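 active = B-score, a plate-corrected calcium signal, over three deviations above library mean, with baseline fluorescence within five deviations of library mean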;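 also: RGS4 expression induced by doxycycline in cells with stable M3 receptor; B-score is computed from the integrated fluorescence ratio over baseline after carbachol; higher B-score means a larger calcium signal and so more RGS4 inhibition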
# Target sequence (P49798 whole entry, looked up): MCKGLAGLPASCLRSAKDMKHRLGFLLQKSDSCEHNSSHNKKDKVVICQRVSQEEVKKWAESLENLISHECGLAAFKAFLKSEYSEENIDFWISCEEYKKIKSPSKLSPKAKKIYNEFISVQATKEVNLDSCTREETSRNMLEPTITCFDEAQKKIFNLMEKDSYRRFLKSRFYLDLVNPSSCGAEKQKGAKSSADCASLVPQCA
# Hits are given with their value; i = inactive; nt = no result given.
SMILES,MrgX1 ag,MrgX1 PAM,MrgX1 antagonist,RGS4 act,RGS4 inh
CN(c1ccccc1)c1nc(N)c([N+](=O)[O-])c(Nc2ccccc2F)n1,i,i,i,i,i
COc1ccc(OC)c(NC(=O)N2CCCC(C(=O)c3ccccc3OC)C2)c1 (configuration not stated),i,i,i,i,i
C=C(C(=O)c1ccccc1)C(C)C(=C)C(=O)c1ccccc1,i,i,i,i,i
Cc1cc(NC(C)c2ccccc2)n2ncc(-c3ccccc3)c2n1 (configuration not stated),i,i,i,-7.03,i
COc1cc(C(=O)NCC(c2cccnc2)N2CCN(c3ccc(F)cc3)CC2)cc(OC)c1OC (configuration not stated),i,i,i,i,i
COc1ccc(OC)c(Nc2nc(N(C)c3ccccc3)nc(N)c2[N+](=O)[O-])c1,i,i,i,-8.1,i
O=c1cc(-c2ccc([N+](=O)[O-])cc2)c2ccc(O)cc2o1,i,i,i,i,i
O=C(/C=C/c1ccc(O)cc1)c1ccccc1,i,i,i,i,i
O=C1C(=O)N(CCCc2ccccc2)c2ccccc21,38.4,i,i,i,i
O=C(Nc1ccc(O)cc1)c1cccc(Oc2ccc([N+](=O)[O-])cc2)c1,i,i,-5.9,i,i
CN1CCN(CCCNC(=O)c2ccc(/C=C3\Sc4ccccc4N(Cc4ccc(F)cc4)C3=O)cc2)CC1,nt,nt,nt,-7.5,i
CCOC1=C/C(=C/c2c(N)n3nc(CC(=O)N4CCCCC4)sc3nc2=O)C=CC1=O,i,i,i,i,i
C#CCNC(=O)C1=C[C@@H](c2csc3ccccc23)C[C@@H](OCc2ccc(CO)cc2)O1,i,i,i,i,i
Cc1ccc2nc(Nc3ccc(Cl)cc3)c3nncn3c2c1,i,i,i,i,i
Cc1cccc(CNC(=O)Cn2ccc3cc(S(=O)(=O)N4CCCCCC4)ccc32)c1,i,i,i,i,i
CCCN(CCC)C(=O)Cn1c(=O)c2ccccc2n2c(=S)sc(-c3ccccc3C)c12,i,i,-4.6,i,i
O=C(c1ccc(COc2ccc(Cl)cc2Cl)o1)N1CCCC1,i,i,i,-7.58,i
Cc1ccc(N2C(=O)C3C=NNC3C2=O)cc1 (configuration not stated),i,i,-5,i,i
COc1cccc(C(=O)NNC(=O)Cc2ccc(Cl)cc2)c1,i,i,-7,i,i
O=C(/C=C/c1ccccc1)Nc1cccc(C(=O)O)c1,i,i,-5.6,i,i
NC(=O)[C@@H]1CCNc2c(I)cc([N+](=O)[O-])cc2C(=O)N[C@@H](CCC(=O)O)C(=O)N[C@@H](CO)C(=O)N1,i,i,-6.5,nt,nt
C[N+]1(C)CCC(=C2c3ccccc3CC(=O)c3sccc32)CC1,i,i,i,-8.3,i
O=C(NC1CCCN(CCc2ccccc2)C1)c1c(F)cccc1F (configuration not stated),i,i,i,i,i
Cc1cc(C(=O)NNC(=O)c2cccs2)nn1C(C)(C)C,i,i,-7.15,i,i
CCOC(=O)c1cnc2c(C)cccc2c1Nc1cccc(C(=O)O)c1,i,i,i,i,i
SMILES,MrgX1 ag,MrgX1 PAM,MrgX1 antagonist,RGS4 act,RGS4 inh
CCCn1c(O)c(N=Nc2ccc3ccccc3n2)c2ccccc21,i,i,-4.8,i,i
CN(C)S(=O)(=O)c1cccc(NC(=O)CSc2nnnn2-c2ccccc2)c1,i,i,i,i,i
O=S(=O)(c1cccc(Br)c1)N1CCN(CCc2ccccc2)CC1,i,i,i,i,i
CCOc1ccc(C(=O)NCCCN(CC)CC)cc1,i,i,-5.4,i,i
Cc1ccccc1CN1CCN(C(=O)c2cc(-c3ccncc3)nc3ccccc23)CC1,i,i,i,-7.1,i
CCc1ccc(N(C(=O)c2snc(C(N)=O)c2N)C(C(=O)NCC2CCCO2)c2ccco2)cc1 (configuration not stated),i,i,i,i,i
CC(C)c1c(Cl)c(O)c(-c2ccccc2)c(=O)n1-c1ccc(F)cc1,i,i,-5.3,i,i
CC1(C)N=C(N)N=C(N)N1c1ccc(Oc2ccc(Cl)cc2)c(Cl)c1,i,i,i,-7.5,i
CC(=O)Oc1c(Cl)cc(Cl)cc1/C=C/c1ccc2ccccc2n1,i,i,-8.32,i,i
COC1=C(c2ccccc2)C(=O)c2ccccc2C1=O,i,7.2,i,i,i
CCOC(=O)c1cnc2c(C)cccc2c1NCCc1ccc(OC)c(OC)c1,i,i,i,-7.4,i
CCOC(=O)C1(Cc2ccccc2C)CCCN(C(=O)c2ccc3nccnc3c2)C1 (configuration not stated),i,i,i,-7.1,i
O=C1N/C(=C/c2cccn2-c2ccccc2)C(=O)N1Cc1ccc(F)cc1,i,i,i,i,i
O=C1/C(=C/c2ccccn2)SC(=S)N1NS(=O)(=O)c1ccccc1,i,8.9,-5.3,i,i
Cc1cccc(-n2c(SCc3cc(=O)n4ccsc4n3)nc3ccccc32)c1,i,i,i,-7.43,i
CC(=O)Nc1ccc(S(=O)(=O)NNC(=O)c2sc(=S)n(C)c2C)cc1,i,i,-4.62,i,i
CC1(c2ccc(OC(F)F)cc2)NC(=O)N(CC(=O)Nc2cccc(F)c2)C1=O (configuration not stated),i,i,-6.2,i,i
O=C(Nc1ccc2c(c1)CCC2)C1CCN(c2c3c(nc4ncnn24)CCC3)CC1,i,i,i,i,i
C=CC[n+]1c(-c2ccccc2)csc1NC(C)(C)C,i,i,-4.9,i,i
Cc1ccccc1C(=O)N1CCC(C(=O)Nc2cc(C(F)(F)F)ccc2N2CCCC2)CC1,i,i,i,i,i
COc1cccc(S(=O)(=O)Nc2cccc(C(=O)N3CCCC3)c2)c1,i,i,i,i,i
CCCNC(=O)N1CCCC(C(=O)c2cccc(Cl)c2)C1 (configuration not stated),i,i,i,i,i
O=C(NCCCCNC(=O)c1ccccc1Br)c1ccccc1Br,i,i,i,i,i
COc1cc(/C=C2\SC(=S)N(Nc3ncc(C(F)(F)F)cc3Cl)C2=O)ccc1O,i,16.8,i,i,i
Cc1ccc(N=C2C(=O)Nc3ccccc32)cc1,42.3,i,i,i,i
SMILES,MrgX1 ag,MrgX1 PAM,MrgX1 antagonist,RGS4 act,RGS4 inh
Cc1cccc(C)c1-n1c(C)cc(/C=N\Nc2ccc([N+](=O)[O-])cn2)c1C,i,i,-5,i,i
CCOc1ccc(-n2ccc(=O)c(C(=O)Nc3ccc(S(=O)(=O)Nc4ncccn4)cc3)n2)cc1,i,i,i,i,i
CC(C)CS(=O)(=O)C1=NN2C(=N)/C(=C\c3ccc(OC(=O)c4ccco4)cc3)C(=O)N=C2S1,29,i,i,i,i
N#CCCCN1C(=O)C(=C(C#N)C#N)c2ccccc21,33,i,i,i,i
CCCN(Cc1ccc(N(CC)CC)cc1)CC1CC1,i,i,i,-7.1,i
O=C1CCCC(O)=C1N=Nc1ccc2c(c1)OCO2,i,i,-5.04,i,i
